In ChEMBL document CHEMBL1144940 (J Med Chem, 2003):
Bridge positions count the residues as written; N and C are the ends. Square brackets hold non-standard residues; d marks the D form. Peptide text beside a SMILES is read from it. d2Nal = N[C@H](Cc1ccc2ccccc2c1)C(=O)O; Pen = CC(C)(S)[C@H](N)C(=O)O; Nle = CCCC[C@H](N)C(=O)O

Assays:
Melanocortin receptor 5 [1] = target: T1, Melanocortin receptor 5 (Homo sapiens, UniProt P33032); assay: Intracellular cAMP accumulation in human Melanocortin 5 receptor functional assay.
T1 sequence (P33032 whole entry): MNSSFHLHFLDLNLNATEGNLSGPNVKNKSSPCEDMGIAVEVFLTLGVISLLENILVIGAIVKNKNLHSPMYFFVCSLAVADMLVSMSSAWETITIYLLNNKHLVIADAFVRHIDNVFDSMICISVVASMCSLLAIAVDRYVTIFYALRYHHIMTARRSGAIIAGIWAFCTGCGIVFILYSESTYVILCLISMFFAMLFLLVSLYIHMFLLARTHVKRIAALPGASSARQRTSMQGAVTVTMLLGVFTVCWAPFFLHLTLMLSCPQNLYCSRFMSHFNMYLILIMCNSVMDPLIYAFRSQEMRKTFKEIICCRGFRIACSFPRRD

Melanocortin receptor 4 [2] = target: T2, Melanocortin receptor 4 (Homo sapiens, UniProt P32245); assay: Binding affinity against Melanocortin 4 receptor by gamma-MCH displacement.
T2 sequence (P32245 whole entry): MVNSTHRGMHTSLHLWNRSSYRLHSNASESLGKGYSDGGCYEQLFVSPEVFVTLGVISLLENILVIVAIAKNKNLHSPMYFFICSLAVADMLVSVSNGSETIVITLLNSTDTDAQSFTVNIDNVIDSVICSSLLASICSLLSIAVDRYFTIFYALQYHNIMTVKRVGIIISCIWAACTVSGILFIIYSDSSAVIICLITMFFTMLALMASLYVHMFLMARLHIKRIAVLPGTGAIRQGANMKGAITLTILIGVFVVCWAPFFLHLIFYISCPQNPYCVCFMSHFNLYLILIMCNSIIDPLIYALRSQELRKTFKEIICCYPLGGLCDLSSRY
In short: (§1)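 Competition binding on intact HEK293 cells stably expressing the human receptor, seeded 50000 cells/well 48 h earlier. Lysates were gamma-counted. Ki came from competition curves; mean of duplicate experiments in triplicate.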

Melanocortin receptor 4 [3] = target: T2, Melanocortin receptor 4; assay: Intracellular cAMP accumulation in Melanocortin 4 receptor functional assay.
Melanocortin receptor 3 [4] = target: T3, Melanocortin receptor 3 (Homo sapiens, UniProt P41968); assay: Binding affinity against human Melanocortin 3 receptor by gamma-MCH displacement.; in short: as §1
T3 sequence (P41968 whole entry): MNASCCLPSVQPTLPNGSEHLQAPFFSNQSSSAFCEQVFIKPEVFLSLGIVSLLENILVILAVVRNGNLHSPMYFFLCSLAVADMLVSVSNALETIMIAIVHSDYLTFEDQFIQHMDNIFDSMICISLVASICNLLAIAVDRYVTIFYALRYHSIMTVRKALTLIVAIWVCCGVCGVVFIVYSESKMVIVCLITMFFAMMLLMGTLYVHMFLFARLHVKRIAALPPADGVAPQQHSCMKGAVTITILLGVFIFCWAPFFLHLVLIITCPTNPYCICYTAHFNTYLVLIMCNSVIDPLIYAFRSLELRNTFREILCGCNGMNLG

Melanocortin receptor 3 [5] = target: T3, Melanocortin receptor 3; assay: Intracellular cAMP accumulation in human Melanocortin 3 receptor functional assay.
Melanocortin receptor 5 [6] = target: T1, Melanocortin receptor 5; assay: Binding affinity against human Melanocortin 5 receptor by gamma-MCH displacement.; in short: as §1
Melanocortin receptor 3 [7] = target: T3, Melanocortin receptor 3; assay: Agonist activity against human Melanocortin 3 receptor at 10 uM
Melanocortin receptor 4 [8] = target: T2, Melanocortin receptor 4; assay: Agonist activity against human Melanocortin 4 receptor at 10 uM
Melanocortin receptor 5 [9] = target: T1, Melanocortin receptor 5; assay: Agonist activity against human Melanocortin 5 receptor at 10 uM

| SMILES | EC50 (Melanocortin receptor 5 [1]) [nM] | Ki (Melanocortin receptor 4 [2]) [nM] | EC50 (Melanocortin receptor 4 [3]) [nM] | Ki (Melanocortin receptor 3 [4]) [nM] | EC50 (Melanocortin receptor 3 [5]) [nM] | Ki (Melanocortin receptor 5 [6]) [nM] | Activity (Melanocortin receptor 3 [7]) [%] | Activity (Melanocortin receptor 4 [8]) [%] | Activity (Melanocortin receptor 5 [9]) [%] |
| --- | --- | --- | --- | --- | --- | --- | --- | --- | --- |
| CCCC[C@H](NC(=O)[C@@H](NC(=O)[C@@H](N)Cc1ccc(O)cc1)C(C)C)C(=O)N[C@@H]1C(=O)N[C@@H](Cc2c[nH]cn2)C(=O)N[C@@H](Cc2ccccc2)C(=O)N[C@@H](CCCN=C(N)N)C(=O)N[C@@H](Cc2c[nH]c3ccccc23)C(=O)N[C@H](C(=O)N[C@@H](CCCN=C(N)N)C(=O)N[C@@H](Cc2ccccc2)C(=O)NCC(N)=O)CSSC1(C)C (H-YV[Nle][Pen]HFRWCRFG-NH2; disulfide 4-9) | 74 | > 10000 | 200 | 150 | 19 | 150 | – | – | – |
| CCCC[C@H](NC(=O)[C@@H](NC(=O)[C@@H](N)Cc1ccc(O)cc1)C(C)C)C(=O)NCC(=O)N[C@@H](Cc1c[nH]cn1)C(=O)N[C@@H](Cc1ccccc1)C(=O)N[C@@H](CCCN=C(N)N)C(=O)N[C@H](Cc1ccc2ccccc2c1)C(=O)N[C@@H](CC(=O)O)C(=O)N[C@@H](CCCN=C(N)N)C(=O)N[C@@H](Cc1ccccc1)C(=O)NCC(N)=O | 28 | 1.5 | > 10000 | 15 | 2400 | 17 | 31 | – | 80 |
| CCCC[C@H](NC(=O)[C@@H](NC(=O)[C@@H](N)Cc1ccc(O)cc1)C(C)C)C(=O)NCC(=O)N1CCC[C@H]1C(=O)N[C@H](Cc1ccc2ccccc2c1)C(=O)N[C@@H](CCCN=C(N)N)C(=O)N[C@@H](Cc1c[nH]c2ccccc12)C(=O)N[C@@H](CC(=O)O)C(=O)N[C@@H](CCCN=C(N)N)C(=O)N[C@@H](Cc1ccccc1)C(=O)NCC(N)=O (H-YV[Nle]GP[d2Nal]RWDRFG-NH2) | – | 0.22 | – | 0.2 | – | 14 | 70 | 100 | – |
| CC(C)[C@H](NC(=O)[C@@H](N)Cc1ccc(O)cc1)C(=O)N[C@H]1CSSC[C@@H](C(=O)N[C@@H](CCCN=C(N)N)C(=O)N[C@@H](Cc2ccccc2)C(=O)NCC(N)=O)NC(=O)[C@H](Cc2c[nH]c3ccccc23)NC(=O)[C@H](CCCN=C(N)N)NC(=O)[C@H](Cc2ccccc2)NC(=O)[C@H](Cc2c[nH]cn2)NC(=O)CNC1=O | 450 | 22 | 9 | 68 | 36 | 210 | – | – | – |
| CC(C)[C@H](NC(=O)[C@@H](N)Cc1ccc(O)cc1)C(=O)NC1CSSCC(C(=O)N[C@@H](CCCN=C(N)N)C(=O)N[C@@H](Cc2ccccc2)C(=O)NCC(N)=O)NC(=O)[C@H](Cc2c[nH]c3ccccc23)NC(=O)[C@H](CCCN=C(N)N)NC(=O)[C@@H](Cc2ccccc2)NC(=O)[C@H](Cc2c[nH]cn2)NC(=O)CNC1=O (stereo in doubt) | > 10000 | 460 | 250 | > 10000 | > 10000 | > 3900 | – | 46 | – |
| CCCC[C@H](NC(=O)[C@@H](NC(=O)[C@@H](N)Cc1ccc(O)cc1)C(C)C)C(=O)NCC(=O)N[C@@H](CCN)C(=O)N[C@@H](Cc1ccccc1)C(=O)N[C@@H](CCCN=C(N)N)C(=O)N[C@H](Cc1ccc2ccccc2c1)C(=O)N[C@@H](CC(=O)O)C(=O)N[C@@H](CCCN=C(N)N)C(=O)N[C@@H](Cc1ccccc1)C(=O)NCC(N)=O | – | – | – | – | – | – | – | – | 100 |
| CCCC[C@H](NC(=O)[C@@H](NC(=O)[C@@H](N)Cc1ccc(O)cc1)C(C)C)C(=O)N[C@H]1CSSC[C@H](C(=O)N[C@@H](CCCN=C(N)N)C(=O)N[C@@H](Cc2ccccc2)C(=O)NCC(N)=O)NC(=O)[C@H](Cc2c[nH]c3ccccc23)NC(=O)[C@H](CCCN=C(N)N)NC(=O)[C@H](Cc2ccccc2)NC(=O)[C@H](Cc2c[nH]cn2)NC1=O | 270 | > 10000 | 83 | 240 | 39 | 220 | – | – | – |
| CCCC[C@H](NC(=O)[C@@H](NC(=O)[C@@H](N)Cc1ccc(O)cc1)C(C)C)C(=O)NCC(=O)NC(C)(C)C(=O)N[C@@H](Cc1ccccc1)C(=O)N[C@@H](CCCN=C(N)N)C(=O)N[C@H](Cc1ccc2ccccc2c1)C(=O)N[C@@H](CC(=O)O)C(=O)N[C@@H](CCCN=C(N)N)C(=O)N[C@@H](Cc1ccccc1)C(=O)NCC(N)=O | 1.8 | 4800 | > 10000 | 3400 | > 10000 | 120 | – | – | – |

Next, values leading:

| EC50 (Melanocortin receptor 5 [1]) [nM] | Ki (Melanocortin receptor 4 [2]) [nM] | EC50 (Melanocortin receptor 4 [3]) [nM] | Ki (Melanocortin receptor 3 [4]) [nM] | EC50 (Melanocortin receptor 3 [5]) [nM] | Ki (Melanocortin receptor 5 [6]) [nM] | Activity (Melanocortin receptor 3 [7]) [%] | Activity (Melanocortin receptor 4 [8]) [%] | Activity (Melanocortin receptor 5 [9]) [%] | SMILES |
| --- | --- | --- | --- | --- | --- | --- | --- | --- | --- |
| 140 | 1200 | 360 | 1600 | 210 | 210 | – | – | – | CCCC[C@H](NC(=O)[C@@H](NC(=O)[C@@H](N)Cc1ccc(O)cc1)C(C)C)C(=O)N[C@@H]1CSSC[C@@H](C(=O)N[C@@H](CCCNC(=N)N)C(=O)N[C@@H](Cc2ccccc2)C(=O)NCC(N)=O)NC(=O)[C@H](Cc2c[nH]c3ccccc23)NC(=O)[C@H](CCCNC(=N)N)NC(=O)[C@H](Cc2ccccc2)NC(=O)[C@H](Cc2cnc[nH]2)NC1=O |
| – | – | – | – | – | – | 77 | – | – | CC(C)[C@H](NC(=O)[C@@H](N)Cc1ccc(O)cc1)C(=O)N[C@H]1C(=O)NCC(=O)N[C@@H](Cc2c[nH]cn2)C(=O)N[C@H](Cc2ccccc2)C(=O)N[C@@H](CCCN=C(N)N)C(=O)N[C@@H](Cc2c[nH]c3ccccc23)C(=O)N[C@H](C(=O)N[C@@H](CCCN=C(N)N)C(=O)N[C@@H](Cc2ccccc2)C(=O)NCC(N)=O)CSSC1(C)C |
| > 10000 | > 10000 | > 10000 | 480 | > 10000 | 480 | – | – | – | CC(C)[C@H](NC(=O)[C@@H](N)Cc1ccc(O)cc1)C(=O)N[C@H]1CSSC(C)(C)[C@@H](C(=O)N[C@@H](CCCNC(=N)N)C(=O)N[C@@H](Cc2ccccc2)C(=O)NCC(N)=O)NC(=O)[C@H](Cc2c[nH]c3ccccc23)NC(=O)[C@H](CCCNC(=N)N)NC(=O)[C@H](Cc2ccccc2)NC(=O)[C@H](Cc2cnc[nH]2)NC(=O)CNC1=O (H-YVCGHFRW[Pen]RFG-NH2; disulfide 3-9) |
| – | – | – | – | – | – | 93 | 92 | 16 | CC(C)[C@H](NC(=O)[C@@H](N)Cc1ccc(O)cc1)C(=O)N[C@@H]1CSSC[C@@H](C(=O)N[C@@H](CCCN=C(N)N)C(=O)N[C@@H](Cc2ccccc2)C(=O)NCC(N)=O)NC(=O)[C@H](Cc2c[nH]c3ccccc23)NC(=O)[C@H](CCCN=C(N)N)NC(=O)[C@@H](Cc2ccccc2)NC(=O)[C@H](Cc2c[nH]cn2)NC(=O)CNC1=O |
| – | 62 | – | – | – | – | – | 105 | – | CCCC[C@H](NC(=O)[C@@H](NC(=O)[C@@H](N)Cc1ccc(O)cc1)C(C)C)C(=O)NCC(=O)N[C@@H](Cc1c[nH]cn1)C(=O)N[C@@H](Cc1ccccc1)C(=O)N[C@@H](CCCN=C(N)N)C(=O)N[C@@H](Cc1c[nH]c2ccccc12)C(=O)N[C@@H](CC(=O)O)C(=O)N[C@@H](CCCN=C(N)N)C(=O)N[C@@H](Cc1ccccc1)C(=O)NCC(N)=O |
| > 10000 | > 10000 | > 10000 | > 10000 | > 10000 | > 3900 | – | – | – | CC(C)[C@H](NC(=O)[C@@H](N)Cc1ccc(O)cc1)C(=O)N[C@H]1CSSC[C@H](C(=O)N[C@@H](CCCN=C(N)N)C(=O)N[C@@H](Cc2ccccc2)C(=O)NCC(N)=O)NC(=O)[C@H](Cc2c[nH]c3ccccc23)NC(=O)[C@H](CCCN=C(N)N)NC(=O)[C@H](Cc2ccccc2)NC(=O)[C@H](Cc2c[nH]cn2)NC(=O)CNC1=O |
| 200 | 9.6 | 340 | 5.5 | 240 | 8.8 | – | – | – | CCCC[C@H](NC(=O)[C@@H](NC(=O)[C@@H](N)Cc1ccc(O)cc1)C(C)C)C(=O)N[C@H]1CC(=O)NCCCC[C@@H](C(=O)N[C@@H](CCCN=C(N)N)C(=O)N[C@@H](Cc2ccccc2)C(=O)NCC(N)=O)NC(=O)[C@H](Cc2c[nH]c3ccccc23)NC(=O)[C@H](CCCN=C(N)N)NC(=O)[C@H](Cc2ccccc2)NC(=O)[C@H](Cc2c[nH]cn2)NC1=O |
| > 10000 | 12 | > 10000 | 150 | 400 | 1700 | – | – | – | CC(C)[C@H](NC(=O)[C@@H](N)Cc1ccc(O)cc1)C(=O)N[C@@H]1C(=O)NCC(=O)N[C@@H](Cc2cnc[nH]2)C(=O)N[C@@H](Cc2ccccc2)C(=O)N[C@@H](CCCNC(=N)N)C(=O)N[C@@H](Cc2c[nH]c3ccccc23)C(=O)N[C@H](C(=O)N[C@@H](CCCNC(=N)N)C(=O)N[C@@H](Cc2ccccc2)C(=O)NCC(N)=O)CSSC1(C)C |
| > 10000 | 4.6 | 44 | 12 | 12 | > 4800 | 40 | 100 | – | CCCC[C@H](NC(=O)[C@@H](NC(=O)[C@@H](N)Cc1ccc(O)cc1)C(C)C)C(=O)NCC(=O)N[C@@H](Cc1c[nH]cn1)C(=O)N[C@H](Cc1ccc2ccccc2c1)C(=O)N[C@@H](CCCN=C(N)N)C(=O)N[C@H](Cc1ccc2ccccc2c1)C(=O)N[C@@H](CC(=O)O)C(=O)N[C@@H](CCCN=C(N)N)C(=O)N[C@@H](Cc1ccccc1)C(=O)NCC(N)=O |
| 3.2 | 2.5 | 170 | 6.8 | 4.2 | 27 | – | – | – | CCCC[C@H](NC(=O)[C@@H](NC(=O)[C@@H](N)Cc1ccc(O)cc1)C(C)C)C(=O)N[C@H]1CSSC[C@@H](C(=O)N[C@@H](CCCNC(=N)N)C(=O)N[C@@H](Cc2ccccc2)C(=O)NCC(N)=O)NC(=O)[C@H](Cc2c[nH]c3ccccc23)NC(=O)[C@H](CCCNC(=N)N)NC(=O)[C@H](Cc2ccccc2)NC(=O)[C@H](Cc2cnc[nH]2)NC1=O |
| – | – | – | 0.81 | > 10000 | 1 | – | 100 | – | CCCC[C@H](NC(=O)[C@@H](NC(=O)[C@@H](N)Cc1ccc(O)cc1)C(C)C)C(=O)NCC(=O)N[C@@H](Cc1c[nH]cn1)C(=O)N[C@H](Cc1ccc2ccccc2c1)C(=O)N[C@@H](CCCN=C(N)N)C(=O)N[C@@H](Cc1c[nH]c2ccccc12)C(=O)N[C@@H](CC(=O)O)C(=O)N[C@@H](CCCN=C(N)N)C(=O)N[C@@H](Cc1ccccc1)C(=O)NCC(N)=O |
